According to PMC9547662 (Investigational new drugs, 2018):

What was measured:
MM.1S cells [1] = assay: Detection of mitochondrial superoxide; assay type: cell-based, human; settings: 24 hours; for mitochondrial superoxide induction (rank among six drug candidates): 0.6, 1.25, 2.5 and 5μM
[2] = test system: NRF2 nuclear translocation; assay: NRF2 nuclear translocation high-content screen in HepG2 cells; assay type: cell-based; settings: 0.625-10μM compound + 200μM t-BHQ, 2 hours
[3] = test system: ARE/Nrf2 transcriptional activity; assay: ARE/NRF2 luciferase reporter assay in ARE/HepG2/Luciferase reporter cells; assay type: cell-based; settings: 24 hours; for IC50: read-out: IC50 in HepG2 ARE/NRF2 reporter assay, 200μM t-BHQ, compounds 20nM to 10μM
Summary of the method: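 HepG2 ARE-luciferase reporter cells (7,000/well) cultured 24 h before test compound; t-BHQ added 30 min later; 24 h at […]; one-step luciferase reagent, luminescence read. Screen: 5μM, 200 or 500μM t-BHQ, two independent runs, Z-scores normalized to mean of compound-treated wells. Dose-response: […] serial dilutions 20nM–10μM plus 200μM t-BHQ; 0.5% DMSO control; percent of DMSO control.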

MM.1S cells [4] = assay: MTS assay of cell growth in MM.1S cells; assay type: cell-based, human
[5] = test system: NRF2 nuclear translocation; assay: NRF2 nuclear translocation assay in MM.1S cells; assay type: cell-based, human; settings: 2 hours, no t-BHQ
Summary of the method: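 MM.1S cells (300,000/well) exposed 2 h to test compound, DMSO or 2 mM N-acetyl-L-cysteine; fixed 4% PFA 30 min, permeabilized/blocked (2% BSA, 0.1% Triton X-100) 30 min; stained with Hoechst 33342 (4ug/mL) and NRF2-Alexa Fluor 488 antibody (1:1000); high-content imaging and image analysis; NRF2 inhibition expressed as Z-scores.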

U266 cells [6] = assay: MTS assay of cell growth in U266 cells; assay type: cell-based, human; settings: 5μM single agent, 24, 48 and 72 hours
U266 cells [7] = assay: Detection of mitochondrial superoxide; assay type: cell-based, human; settings: 24 hours
U266 cells [8] = assay: Viability by DAPI staining; assay type: cell-based, human; settings: 5μM, 24 hours
Summary of the method: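 Over 24 hours, U266 cells (RPMI 1640, 10% heat-inactivated FBS, 1% L-glutamine, penicillin-streptomycin; 5% CO2, 37°C) were treated with test compound at 5μM, alone or with 200μM pyocyanin. Vehicle was the negative control and 200μM pyocyanin the positive control. Cells were stained with DAPI, and viability was scored by flow cytometry as percentage DAPI-negative. Mean and SEM are reported.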

| IC50 [3] [nM] | Compound | mitochondrial superoxide induction (rank among six drug candidates) (MM.1S cells [1]) | effect on nuclear translocation of NRF2 (ratio of cytoplasmic to nuclear NRF2) [2] | also measured |
| --- | --- | --- | --- | --- |
| 1000 | Cc1ccc(NC(=O)c2cccc(C(C)(C)C#N)c2)cc1Nc1ccc2ncn(C)c(=O)c2c1 [AZ-628] | followed by AZ-628 | affected nuclear translocation of NRF2 | cell growth (MM.1S cells [4]; 2.5μM and 5μM, 48 hours): significant inhibition of cell growth |
| 310 | N#C/C(=C(/N)Sc1ccc(N)cc1)c1ccccc1C(F)(F)F [SL-327] | followed by AZ-628 and SL-327 | affected nuclear translocation of NRF2 | effect on nuclear translocation of NRF2 [5]: anticipated inhibitory effect on nuclear translocation of NRF2 |
|  | CC(C)(C)c1cc(O)ccc1O [t-BHQ, tert-butylhydroquinone] |  |  | induction of NRF2 transcriptional activity ([3]; 200μM or 500μM t-BHQ, HepG2 cells): robust induction of NRF2 transcriptional activity |
| 2700 | C=CCc1cccc(/C=N/NC(=O)CN2CCN(Cc3ccccc3)CC2)c1O [PAC-1] |  |  |  |
|  | brusatol |  |  | cell growth (U266 cells [6]): efficiently suppressed growth; mitochondrial superoxide levels (U266 cells [7]; 5μM): increased superoxide levels; viability (percentage of DAPI-negative viable cells) (U266 cells [8]): decreased viability; cell growth (MM.1S cells [4]; 5μM single agent, 24, 48 and 72 hours): efficiently suppressed growth |
| 620 | vitamin B12 |  |  |  |
| 160 | Cc1ccc(C(=O)Cn2c3c(sc2=N)CCCC3)cc1 [Pifithrin-α, pifithrin-α] |  |  |  |
|  | Cn1c2cccc(=O)c-2nc2ccccc21 [Pyocyanin, pyocyanin] |  |  | mitochondrial superoxide induction (MM.1S cells [1]; serial dilutions 0 to 300μM): efficient and dose-dependent induction of mitochondrial superoxide; mitochondrial superoxide induction (U266 cells [7]; serial dilutions 0 to 300μM): efficient and dose-dependent induction of mitochondrial superoxide |
| 2410 | O=C1NCCc2[nH]c(-c3ccncc3)cc21 [PHA-767491] | most potent superoxide inducer | affected nuclear translocation of NRF2 | cell growth (MM.1S cells [4]; 2.5μM and 5μM, 48 hours): significant inhibition of cell growth |
